These results are taken from ChEMBL document CHEMBL4251576, “Synthesis and biological evaluation of curcumin inspired imidazo[1,2-a]pyridine analogues as tubulin polymerization inhibitors” (Eur J Med Chem, 2018).

The subject of experiment [1] is 4T1. Put plainly: Cytotoxicity against mouse 4T1 cells assessed as inhibition of cell viability after 48 hrs by MTT assay. In kind it is functional, cell-based. The settings on record: 4T1, 48 h. Put shortly:
(§1)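 Cells were seeded at 2.5‒5 x 10^3 per well in DMEM or RPMI with 10% FBS and grown 24 h at 37 °C under CO2. Compounds diluted in medium were added alongside vehicle control for 48 h. MTT (0.5 mg/mL) was added for 4 h, formazan dissolved in DMSO and absorbance read at 570 nm. IC50 is the concentration giving 50% loss of viability; mean ± SD of three experiments, each in triplicate.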

For experiment [2], the system named is PC-3. Put plainly: Cell cycle arrest in human PC3 cells assessed as accumulation at subG1 phase at 1 uM after 24 hrs by propidium iodide staining-based flow cytometric method (reference value: 0.38%). The experiment is classed as functional.
Experiment [3] deals with HGC-27. Briefly: Cytotoxicity against human HGC27 cells assessed as inhibition of cell viability after 48 hrs by MTT assay. In kind it is functional, cell-based. Conditions: HGC-27, 48 h. In short, it runs like this:
as §1

Experiment [4] has as its system PC-3. Put plainly: Induction of apoptosis in human PC3 cells assessed as appearance of horse-shoe shaped nuclei at 1 to 2 uM after 48 hrs by DAPI staining-based fluorescence microscopic method. The experiment is classed as functional, cell-based. In short, it runs like this:
(§2)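 PC-3 cells (25000/well) adhered overnight, then treated 48 h at 1 or 2 µM. After PBS wash, fixed 20 min in 4% neutral buffered formalin, permeabilized 5 min with 0.2% Triton X, and stained 10 min at room temperature with DAPI (1 µg/mL). Nuclei viewed by fluorescence microscopy (ex 350 nm, em 460 nm, 200x).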

Experiment [5] concerns PC-3. Briefly: Induction of apoptosis in human PC3 cells assessed as blebbing of cell membrane at 0.5 uM after 48 hrs by acridine orange/ethidium bromide staining-based fluorescence inverted microscopic method. The experiment is classed as functional. In short, it runs like this: (§3)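 PC-3 cells (25000/well) grown 24 h, then exposed 48 h to 0.5, 1 or 2 µM with DMSO control. After PBS wash, stained with acridine orange and ethidium bromide (10 µg/mL each) and imaged at once by fluorescence inverted microscopy (ex 488 nm, em 530 nm, 200x).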

For experiment [6], the system named is NCI-H460. Put plainly: Potency index, ratio of curcumin IC50 to test compound IC50 for human NCI-H460 cells. The experiment is classed as functional.
The species named for experiment [7] is Sus scrofa. Put plainly: Inhibition of tubulin polymerization in porcine brain at 10 uM after 60 mins by fluorescence assay relative to control. In short, it runs like this: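 Cell-free kit assay using porcine brain tubulin (2 mg/mL) in 80 mM PIPES pH 6.9 with 2.0 mM MgCl2, 0.5 mM EGTA, 1.0 mM GTP and glycerol; compound at 10 µM final, nocodazole as positive control. Polymerization tracked over time as fluorescence of a reporter incorporated into microtubules (ex 360 nm, em 440 nm), with inhibition relative to control.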

In experiment [8] the test system is PC-3. Put plainly: Induction of apoptosis in human PC3 cells assessed as nuclei fragmentation at 1 to 2 uM after 48 hrs by DAPI staining-based fluorescence microscopic method. The experiment is classed as functional, cell-based. In short, it runs like this:
as §2

Experiment [9] relates to PC-3. Put plainly: Cell cycle arrest in human PC3 cells assessed as accumulation at G0/G1 phase at 1 uM after 24 hrs by propidium iodide staining-based flow cytometric method (reference value: 58.41%). In kind it is functional. (In general: A flow cytometer gives signals particle by particle.)
The test system of experiment [10] is PC-3. Briefly: Induction of apoptosis in human PC3 cells assessed as appearance of horse-shoe shaped nuclei at 2 uM after 48 hrs by acridine orange/ethidium bromide staining-based fluorescence inverted microscopic method. In kind it is functional, cell-based. Put shortly:
as §3

Experiment [11] has as its system PC-3. Put plainly: Induction of apoptosis in human PC3 cells assessed as necrotic cells at 2 uM after 24 hrs by FITC-annexin V/propidium iodide staining-based flow cytometric method (reference value: 0.32%). In kind it is functional.

Active and inactive are the calls of the source. No cut-off for these calls is given here.

In general, IC50 refers to the concentration that gives 50% inhibition. One may read the inhibition as the relative decrease from the control value, in per cent. Regarding `COc1cc(OC)c(/C=C/C(=O)/C=C/c2nc3ccccn3c2-c2ccc(F)c(F)c2)c(OC)c1`, the concentration for half-maximal inhibition (IC50) in [1] came to 1710 nM; in [3], 2210 nM. For the same molecule, the Activity in [2] came to 0.57%; in [9] it was 44.87%; in [11] it was 1.32%. In addition, the outcome in experiment [4], in experiment [5], in experiment [8] and in [10] was Active. Also, the “Ratio IC50” value in experiment [6] is reported as 6.5. The inhibition in experiment [7] was found to be 51.8%.
